In ChEMBL document CHEMBL1127543, “Dual angiotensin converting enzyme/thromboxane synthase inhibitors” (J Med Chem, 1994):
Active and inactive are the calls of the source. The calls are words filed in the database; no cut-off is given here.

Columns and labels:
[1] = molecular target: T1, Angiotensin-converting enzyme (Oryctolagus cuniculus, UniProt P12822); assay: Tested for 50% inhibition of Angiotensin converting enzyme(ACE) obtained from rabbit lung (in vitro)
T1 sequence (P12822 whole entry): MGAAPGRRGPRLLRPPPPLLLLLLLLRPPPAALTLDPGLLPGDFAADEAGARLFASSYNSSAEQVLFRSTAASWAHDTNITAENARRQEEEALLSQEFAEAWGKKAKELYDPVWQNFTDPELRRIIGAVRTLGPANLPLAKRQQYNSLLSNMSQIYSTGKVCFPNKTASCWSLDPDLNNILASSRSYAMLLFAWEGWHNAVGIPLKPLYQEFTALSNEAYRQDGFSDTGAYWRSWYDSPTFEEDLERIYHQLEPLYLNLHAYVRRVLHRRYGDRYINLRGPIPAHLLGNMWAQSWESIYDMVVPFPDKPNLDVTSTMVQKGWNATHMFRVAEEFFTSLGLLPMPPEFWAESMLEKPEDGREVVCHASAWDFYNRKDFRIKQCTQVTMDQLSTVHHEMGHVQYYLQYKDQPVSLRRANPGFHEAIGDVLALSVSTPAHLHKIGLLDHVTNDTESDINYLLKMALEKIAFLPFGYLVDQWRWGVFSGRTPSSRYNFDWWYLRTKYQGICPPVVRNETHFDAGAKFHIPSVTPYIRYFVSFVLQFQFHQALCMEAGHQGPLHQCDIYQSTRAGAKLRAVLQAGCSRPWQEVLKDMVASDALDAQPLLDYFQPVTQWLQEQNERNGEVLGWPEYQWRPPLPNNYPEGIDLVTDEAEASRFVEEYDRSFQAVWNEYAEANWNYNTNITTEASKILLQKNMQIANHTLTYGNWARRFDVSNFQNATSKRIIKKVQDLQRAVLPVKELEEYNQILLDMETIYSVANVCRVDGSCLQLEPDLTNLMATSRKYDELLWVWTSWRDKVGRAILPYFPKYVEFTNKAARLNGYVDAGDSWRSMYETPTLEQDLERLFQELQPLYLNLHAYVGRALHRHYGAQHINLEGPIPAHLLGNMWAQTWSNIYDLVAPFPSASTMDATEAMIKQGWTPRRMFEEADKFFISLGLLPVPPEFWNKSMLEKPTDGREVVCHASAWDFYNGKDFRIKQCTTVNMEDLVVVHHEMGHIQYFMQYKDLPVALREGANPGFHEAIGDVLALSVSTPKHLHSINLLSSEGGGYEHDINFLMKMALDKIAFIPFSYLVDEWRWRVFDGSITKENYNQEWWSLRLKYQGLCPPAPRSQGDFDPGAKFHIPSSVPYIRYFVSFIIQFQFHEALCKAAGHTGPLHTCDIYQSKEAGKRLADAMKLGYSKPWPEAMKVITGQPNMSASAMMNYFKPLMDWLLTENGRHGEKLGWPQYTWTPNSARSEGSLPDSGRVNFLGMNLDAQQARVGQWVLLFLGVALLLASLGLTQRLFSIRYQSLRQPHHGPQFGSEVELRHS
Summary of the method: (§1)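 ACE was partially purified from rabbit lung and incubated with the synthetic substrate Hip-His-Leu. The hippuric acid product was measured spectrophotometrically. IC50 was read graphically from a range of inhibitor concentrations within the assay's linear range. Each determination was done in duplicate and repeated once.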

[2] = molecular target: T2, Thromboxane-A synthase (Homo sapiens, UniProt P24557); assay: Tested for 50% inhibition of thromboxane synthase (TxS) in human platelets (in vitro); Not active
T2 sequence (P24557 whole entry): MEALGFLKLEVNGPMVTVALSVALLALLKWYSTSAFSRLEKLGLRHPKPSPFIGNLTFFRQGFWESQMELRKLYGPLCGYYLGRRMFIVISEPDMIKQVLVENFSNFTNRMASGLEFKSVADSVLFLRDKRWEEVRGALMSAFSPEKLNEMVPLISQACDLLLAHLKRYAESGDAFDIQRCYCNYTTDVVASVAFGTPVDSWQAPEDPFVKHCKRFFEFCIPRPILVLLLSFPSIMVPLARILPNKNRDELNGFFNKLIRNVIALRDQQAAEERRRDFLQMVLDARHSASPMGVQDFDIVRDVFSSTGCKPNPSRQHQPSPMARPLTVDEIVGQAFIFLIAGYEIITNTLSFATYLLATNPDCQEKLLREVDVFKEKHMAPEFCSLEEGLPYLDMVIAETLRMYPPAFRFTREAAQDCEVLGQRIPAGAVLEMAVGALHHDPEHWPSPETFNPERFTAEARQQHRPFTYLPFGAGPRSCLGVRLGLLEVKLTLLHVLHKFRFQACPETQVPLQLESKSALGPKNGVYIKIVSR
Summary of the method: (§2)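 IC50 was obtained graphically from a range of compound concentrations within the linear range of the assay. Determinations were made in duplicate and repeated once.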

[3] = molecular target: T2, Thromboxane-A synthase; assay: Tested for 50% inhibition of thromboxane synthase (TxS) in human platelets (in vitro); summary of the method: as §2
[4] = molecular target: T1, Angiotensin-converting enzyme; assay: Tested for 50% inhibition of Angiotensin converting enzyme(ACE) obtained from rabbit lung (in vitro); Not active; summary of the method: as §1
[5] = tested on: Rattus norvegicus; assay: Antihypertensive activity was measured in spontaneously hypertensive rat (SHR) by measuring the blood pressure after 24 hours when administered orally at dose of 5 mg/kg; type: functional; conditions: route oral
Summary of the method: (§3)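 Conscious, unrestrained, fully ambulatory SHR (250–280 g) fed normal pellet chow with free access to tap water, on a 12-h light cycle. Oral dosing used a vehicle at 1 mL/kg po. The read-out was the change in mean arterial pressure from control.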

[6] = tested on: Rattus norvegicus; assay: Antihypertensive activity was measured in spontaneously hypertensive rat (SHR) by measuring the maximum blood pressure when administered orally at dose of 5 mg/kg after 3 h; type: functional; conditions: route oral
Summary of the method: (§4)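 Conscious, fully ambulatory SHR (250–280 g) were fitted with an arterial catheter led through an infusion swivel inside a protective spring. After 24 h recovery from surgery, rats were housed singly. Mean arterial pressure was recorded continuously after dosing over a 6-h period, with later readings up to 24 h. Rats had chow and tap water freely under a 12-h light cycle.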

[7] = tested on: Rattus norvegicus; assay: Tested for percent inhibition of maximum angiotensin I (AI) pressor response in rats on oral administration of 300 mg/kg after 2 hr; type: functional
Summary of the method: (§5)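 Conscious catheterized SHR were prepared as for blood pressure recording. At set times after dosing, angiotensin I was injected intraarterially in 0.5 mL. The rise in arterial pressure was recorded and expressed as percent inhibition of the angiotensin I pressor response.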

[8] = tested on: Rattus norvegicus; assay: Tested for percent inhibition of maximum angiotensin I (AI) pressor response in rats on oral administration of 300 mg/kg after 6 hr; type: functional; summary of the method: as §5
[9] = tested on: Rattus norvegicus; assay: Antihypertensive activity was measured in spontaneously hypertensive rat (SHR) by measuring the maximum blood pressure when administered orally at dose of 30 mg/kg after 6 h; type: functional; conditions: route oral; summary of the method: as §4
[10] = tested on: Rattus norvegicus; assay: Antihypertensive activity was measured in spontaneously hypertensive rat (SHR) by measuring the blood pressure after 24 hours when administered orally at dose of 30 mg/kg; type: functional; conditions: route oral; summary of the method: as §3
[11] = tested on: Rattus norvegicus; assay: Antihypertensive activity was measured in spontaneously hypertensive rat (SHR) by measuring the maximum blood pressure when administered orally at dose of 10 mg/kg after 6 h; type: functional; conditions: route oral; summary of the method: as §4
[12] = tested on: Rattus norvegicus; assay: Antihypertensive activity was measured in spontaneously hypertensive rat (SHR) by measuring the blood pressure after 24 hours when administered orally at dose of 10 mg/kg; type: functional; conditions: route oral; summary of the method: as §4
[13] = tested on: Rattus norvegicus; assay: Tested for percent inhibition of maximum angiotensin I (AI) pressor response in rats on oral administration of 300 mg/kg after 5 hr; type: functional; summary of the method: as §5
[14] = species on record: Rattus norvegicus; conditions: 30 mg/kg
[15] = tested on: Rattus norvegicus; assay: Tested for percent inhibition of maximum angiotensin I (AI) pressor response in rats on oral administration of 300 mg/kg after 4 hr; type: functional; summary of the method: as §5
[16] = tested on: Rattus norvegicus; assay: Antihypertensive activity was measured in spontaneously hypertensive rat (SHR) by measuring the maximum blood pressure when administered orally at dose of 30 mg/kg after 4 h; type: functional; conditions: route oral; summary of the method: as §4
[17] = tested on: Rattus norvegicus; assay: Antihypertensive activity was measured in spontaneously hypertensive rat (SHR) by measuring the maximum blood pressure when administered orally at dose of 10 mg/kg after 4 hr; type: functional; conditions: route oral; summary of the method: as §4
[18] = tested on: Rattus norvegicus; assay: Antihypertensive activity was measured in spontaneously hypertensive rat (SHR) by measuring the maximum blood pressure when administered orally at dose of 10 mg/kg after 5 h; type: functional; conditions: route oral; summary of the method: as §4
[19] = tested on: Rattus norvegicus; assay: Antihypertensive activity was measured in spontaneously hypertensive rat (SHR) by measuring the blood pressure on interarterial administration at dose of 1 mg/kg after 5 h; type: functional, Artery; summary of the method: as §4
[20] = tested on: Rattus norvegicus; assay: Tested for percent inhibition of maximum angiotensin I (AI) pressor response in rats on oral administration of 300 mg/kg after 0.5 hr; type: functional; summary of the method: as §5
[21] = tested on: Rattus norvegicus; assay: Antihypertensive activity was measured in spontaneously hypertensive rat (SHR) by measuring the blood pressure after 24 hours on interarterial administration at dose of 1 mg/kg; Not significant; type: functional, organism-based; parameters: dose 1 mg/kg; conditions: Artery; summary of the method: as §4
[22] = tested on: Rattus norvegicus; assay: Antihypertensive activity was measured in spontaneously hypertensive rat (SHR) by measuring the blood pressure on interarterial administration at dose of 1 mg/kg; Not significant; type: functional, organism-based; parameters: dose 1 mg/kg; conditions: Artery; summary of the method: as §4

## CCOC(=O)[C@H](CCc1ccccc1)N[C@H]1CCc2ccccc2N(CC(=O)O)C1=O [BENAZEPRIL]
[1]
  IC50: 2 nM
[2]
  IC50: Not Active

## Cc1c(-c2cccnc2)n(CCCCP(=O)(O)O)c2ccccc12
[3]
  IC50: 100 nM
[4]
  IC50: Not Active

## Cc1c(-c2cccnc2)n(CCCCCCCC(=O)O)c2ccccc12
[4]
  IC50: Not Active

## O=C(O)CN1C(=O)[C@@H](N[C@@H](CCc2ccccc2)C(=O)O)C[C@@H](O)c2ccccc21
[1]
  IC50: 8 nM
[2]
  IC50: Not Active

## CCOC(=O)C(CCc1ccccc1)NC(C)C(=O)N1CCC[C@H]1C(=O)O (single isomer, unassigned)
[5]
  Delta blood pressure: -17 mmHg
[6]
  Max delta BP: -28 mmHg
[7]
  inhibition in vivo at 300 mg/kg: 100%
[2]
  IC50: Not Active

## Cc1c(-c2cccnc2)n(CCCCC(=O)O)c2ccccc12
[4]
  IC50: Not Active

## Cn1c(-c2cccnc2)c(CCCCCC(=O)O)c2cc(Cl)ccc21
[4]
  IC50: Not Active

## CNCCN(CCCC[C@H](N[C@H]1CCc2ccccc2N(CC(=O)[O-])C1=O)C(=O)[O-])C(=O)CCCCCc1c(-c2cccnc2)n(C)c2ccc(Cl)cc12.[Na+].[Na+]
[3]
  IC50: 18 nM
[1]
  IC50: 10 nM
[8]
  inhibition in vivo at 300 mg/kg: 71%
[9]
  Max delta BP: -39 mmHg
[10]
  Delta blood pressure: -20 mmHg

## CC(=O)O[C@@H]1C[C@H](N[C@@H](CCc2ccccc2)C(=O)O)C(=O)N(CC(=O)O)c2ccccc21
[1]
  IC50: 6 nM

## Cn1c(-c2cccnc2)c(CCCCCC(=O)NCCNCCCC[C@H](N[C@H]2CCc3ccccc3N(CC(=O)[O-])C2=O)C(=O)[O-])c2cc(Cl)ccc21.[K+].[K+]
[3]
  IC50: 10 nM
[11]
  Max delta BP: -38 mmHg
[12]
  Delta blood pressure: -23 mmHg
[1]
  IC50: 4 nM
[13]
  inhibition in vivo at 300 mg/kg: 39%

## Cc1c(-c2cccnc2)n(CCCCP(=O)(O)OC2CCc3ccccc3N(CC(=O)O)C2=O)c2ccccc12 (centres undefined)
[3]
  IC50: 20 nM
[1]
  IC50: 30 nM

## Cc1c(-c2cccnc2)n(CCCCCCCC(=O)O[C@@H]2C[C@H](N[C@@H](CCc3ccccc3)C(=O)O)C(=O)N(CC(=O)O)c3ccccc32)c2ccccc12
[3]
  IC50: 20 nM
[1]
  IC50: 90 nM

## O=C(O)CN1C(=O)[C@@H](N[C@@H](CCCCNCCO)C(=O)O)CCc2ccccc21
[1]
  IC50: 7 nM
[14]
  Delta blood pressure: inactive
[2]
  IC50: Not Active
[15]
  inhibition in vivo at 300 mg/kg: 84%
[16]
  Max delta BP: -28 mmHg

## O=C(O)C(CCCCc1cccc2cncn12)CCC(=O)N1c2ccccc2C[C@H]1C(=O)O (some centres undefined)
[1]
  IC50: 20 nM

## O=C([O-])CN1C(=O)C(OP(=O)([O-])CCCCc2ccccc2)CCc2ccccc21.[Na+].[Na+] (centres undefined)
[1]
  IC50: 20 nM
[2]
  IC50: Not Active

## NCCCC[C@H](N[C@@H]1CCc2ccccc2N(CC(=O)O)C1=O)C(=O)O
[12]
  Delta blood pressure: -18 mmHg
[17]
  Max delta BP: -30 mmHg
[1]
  IC50: 7 nM
[7]
  inhibition in vivo at 300 mg/kg: 70%

## Cn1c(-c2cccnc2)c(CCCCCC(=O)N(CCO)CCCC[C@H](N[C@H]2CCc3ccccc3N(CC(=O)O)C2=O)C(=O)O)c2cc(Cl)ccc21
[12]
  Delta blood pressure: -30 mmHg
[18]
  Max delta BP: -42 mmHg
[19]
  Max delta BP: -23 mmHg
[1]
  IC50: 10 nM
[13]
  inhibition in vivo at 300 mg/kg: 30%
[20]
  inhibition in vivo at 300 mg/kg: 76%
[21]
  Delta blood pressure: inactive

## Cn1c(-c2cccnc2)c(CCCCCC(=O)NCCCC[C@H](N[C@@H]2CCc3ccccc3N(CC(=O)O)C2=O)C(=O)O)c2cc(Cl)ccc21
[3]
  IC50: 4 nM
[22]
  Max delta BP: inactive
[1]
  IC50: 6 nM
[20]
  inhibition in vivo at 300 mg/kg: 81%
[21]
  Delta blood pressure: inactive

## CCOP(=O)(O)CCCCn1c(-c2cccnc2)c(C)c2ccccc21.Cl
[3]
  IC50: 9 nM
[4]
  IC50: Not Active
